Marks after values point to notes of the source that are not given here.
Legend:
Type in all cases: in vivo, human
[1] = system: patients with chronic constipation; assay: Bowel functions; details: for proportion of patients with first SBM within 24 h: placebo 40.0%
Summary of the method: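 Test compound or placebo orally once daily before breakfast for 14 days. Patients recorded the time of each BM (BM, SBM, complete SBM), Bristol Stool Form Scale, straining (five levels), completeness of evacuation and GI symptoms including discomfort (five levels). Bisacodyl suppository rescue was allowed after ≥72 h without BM with symptoms. Descriptive statistics were used.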

[2] = system: QTcF intervals; assay: ECG QTcF evaluation; details: S-test and M-test, 2.5-20 mg
Summary of the method: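 12-lead surface ECG in both single- and 14-day dosing tests. QT was Fridericia-corrected by experienced central-laboratory readers. ΔQTcF from baseline was calculated at each time point, and ΔΔQTcF versus placebo was estimated with 90% CI. Categorical counts: absolute QTcF >450, >480 and >500 ms; ΔQTcF >30 and >60 ms.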

[3] = Pharmacokinetics of elobixibat; details: for AUC(0–t), back transformed LSM ratio breakfast/no breakfast / Cmax, back transformed LSM ratio breakfast/no breakfast: linear mixed effect model; for fe144h / Ae144h: urine 0-144 h; for fe144h: arithmetic mean; for Ae144h: geometric mean (CV)
Summary of the method: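 Single oral dose, 2.5–20 mg, with or without breakfast, in crossover. Plasma was drawn predose and at 0.5–12 h on Days –1, 1, 7 and 8, plus daily. Urine was collected daily except Day 7. Analyte was measured by LC–MS/MS (LLOQ 10.0 pg ml–1). Noncompartmental analysis with linear trapezoidal AUC. Dose proportionality (no-breakfast regimen) was assessed by power model or ANOVA on log values. Food effect: mixed model, back-transformed LSM ratios.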

[4] = system: patients with chronic constipation; assay: Adverse events, M-test
Summary of the method: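 Patients randomized 5:1 to test compound (2.5, 5, 10, 15 or 20 mg) or placebo. Oral tablet once daily before breakfast for 14 consecutive days, inpatient Day –2 to Day 21. AE type, severity and incidence were recorded with physical exams, vital signs, 12-lead ECG and laboratory tests. Proportions of patients with AEs were tabulated, and dose-dependency was tested by Cochran–Armitage trend test.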

[5] = single dose 2.5 mg, before breakfast
[6] = single dose 2.5 mg, no breakfast
[7] = single dose 5 mg, before breakfast
[8] = single dose 10 mg, before breakfast
[9] = single dose 10 mg, no breakfast
[10] = single dose 15 mg, before breakfast
[11] = single dose 15 mg, no breakfast
[12] = single dose 20 mg, before breakfast
[13] = single dose 20 mg, no breakfast
[14] = 2.5 mg once daily 14 days (group n=10)
[15] = 5 mg once daily 14 days (group n=10)
[16] = 10 mg once daily 14 days (group n=9)
[17] = 15 mg once daily 14 days (group n=10)
[18] = 20 mg once daily 14 days (group n=10)

CCCCC1(CCCC)CN(c2ccccc2)c2cc(SC)c(OCC(=O)N[C@@H](C(=O)NCC(=O)O)c3ccccc3)cc2S(=O)(=O)C1 [elobixibat]
proportion of patients with first SBM within 24 h ([1]; 2.5 mg day^–1 (10/10)): 100%
proportion of patients with first SBM within 24 h ([1]; 5 mg day^–1 (10/10)): 100%
proportion of patients with first SBM within 24 h ([1]; 10 mg day^–1 (9/9)): 100%
proportion of patients with first SBM within 24 h ([1]; 15 mg day^–1 (8/9)): 88.9%
proportion of patients with first SBM within 24 h ([1]; 20 mg day^–1 (10/10)): 100%
patients reporting worse abdominal discomfort ([1]; 20 mg day^–1 group): 40%
patients reporting improvement of abdominal discomfort ([1]; 5 and 10 mg day^–1 groups): Nearly half
time to the first SBM compared with placebo ([1]; M-test): evidently shorter
changes in SBM frequency from baseline (Week –1) ([1]; M-test Weeks 1 and 2): dose‐dependent increases
QTcF prolongation (>450 ms), categorical analysis [2]: no QTcF prolongation
plasma elobixibat concentration, range ([3]; 2.5-20 mg): picomolar range
quantity of drug excreted in the urine ([3]; all dosing levels, both regimens): less than 0.01%
slope of the regression line (power model) for Ae144h ([3]; no‐breakfast regimen, 2.5-20 mg, dose proportionality): 0.9321
fraction of dose excreted in urine (fe) up to 144 h ([3]; no‐breakfast regimen, all dosing groups (2.5-20 mg)): < 0.01%
t1/2 versus dose ([3]; no‐breakfast regimen, P < 0.001, said to be apparent (LLOQ)): prolonged dose‐dependently
AUC(0–t), back transformed LSM ratio breakfast/no breakfast ([3]; single dose 2.5 mg): 0.1368
Cmax, back transformed LSM ratio breakfast/no breakfast ([3]; single dose 2.5 mg): 0.2448
AUC(0–t), back transformed LSM ratio breakfast/no breakfast ([3]; single dose 5 mg): 0.2318
Cmax, back transformed LSM ratio breakfast/no breakfast ([3]; single dose 5 mg): 0.2922
AUC(0–t), back transformed LSM ratio breakfast/no breakfast ([3]; single dose 10 mg): 0.1989
Cmax, back transformed LSM ratio breakfast/no breakfast ([3]; single dose 10 mg): 0.2531
AUC(0–t), back transformed LSM ratio breakfast/no breakfast ([3]; single dose 15 mg): 0.1884
Cmax, back transformed LSM ratio breakfast/no breakfast ([3]; single dose 15 mg): 0.2085
AUC(0–t), back transformed LSM ratio breakfast/no breakfast ([3]; single dose 20 mg): 0.2275
Cmax, back transformed LSM ratio breakfast/no breakfast ([3]; single dose 20 mg): 0.2240
fe144h [3, 5]: 0.0008 ^a %
Ae144h [3, 5]: 24.30 (72.9) ^a ng
fe144h [3, 6]: 0.0098%
Ae144h [3, 6]: 213.28 (59.5) ng
fe144h [3, 7]: 0.0021%
Ae144h [3, 7]: 107.50 (63.4) ng
fe144h ([3]; single dose 5 mg, no breakfast): 0.0077%
Ae144h ([3]; single dose 5 mg, no breakfast): 306.59 (38.8) ng
fe144h [3, 8]: 0.0016%
Ae144h [3, 8]: 139.38 (49.9) ng
fe144h [3, 9]: 0.0070%
Ae144h [3, 9]: 598.14 (67.8) ng
fe144h [3, 10]: 0.0013 ^a %
Ae144h [3, 10]: 188.43 (37.2) ^a ng
fe144h [3, 11]: 0.0070 ^a %
Ae144h [3, 11]: 873.09 (68.4) ^a ng
fe144h [3, 12]: 0.0021 ^a %
Ae144h [3, 12]: 384.85 (55.6) ^a ng
fe144h [3, 13]: 0.0088%
Ae144h [3, 13]: 1623.23 (41.5) ng
AEs associated with gastrointestinal disorders, % of patients [4, 14]: (80.0) %
AEs associated with gastrointestinal disorders, n of patients [4, 14]: 8
Any AEs, % of patients [4, 14]: (80.0) %
Any AEs, n of patients [4, 14]: 8
abdominal distention, % of patients [4, 14]: (30.0) %
abdominal distention, n of patients [4, 14]: 3
abdominal pain lower, % of patients [4, 14]: (40.0) %
abdominal pain lower, n of patients [4, 14]: 4
abdominal pain upper, n of patients [4, 14]: 0
diarrhoea, % of patients [4, 14]: (10.0) %
diarrhoea, n of patients [4, 14]: 1
AEs associated with gastrointestinal disorders, % of patients [4, 15]: (80.0) %
AEs associated with gastrointestinal disorders, n of patients [4, 15]: 8
Any AEs, % of patients [4, 15]: (90.0) %
Any AEs, n of patients [4, 15]: 9
abdominal distention, % of patients [4, 15]: (30.0) %
abdominal distention, n of patients [4, 15]: 3
abdominal pain lower, % of patients [4, 15]: (30.0) %
abdominal pain lower, n of patients [4, 15]: 3
abdominal pain upper, % of patients [4, 15]: (20.0) %
abdominal pain upper, n of patients [4, 15]: 2
diarrhoea, % of patients [4, 15]: (40.0) %
diarrhoea, n of patients [4, 15]: 4
AEs associated with gastrointestinal disorders, % of patients [4, 16]: (77.8) %
AEs associated with gastrointestinal disorders, n of patients [4, 16]: 7
Any AEs, % of patients [4, 16]: (100.0) %
Any AEs, n of patients [4, 16]: 9
abdominal distention, % of patients [4, 16]: (22.2) %
abdominal distention, n of patients [4, 16]: 2
abdominal pain lower, % of patients [4, 16]: (33.3) %
abdominal pain lower, n of patients [4, 16]: 3
abdominal pain upper, % of patients [4, 16]: (22.2) %
abdominal pain upper, n of patients [4, 16]: 2
diarrhoea, % of patients [4, 16]: (44.4) %
diarrhoea, n of patients [4, 16]: 4
AEs associated with gastrointestinal disorders, % of patients [4, 17]: (70.0) %
AEs associated with gastrointestinal disorders, n of patients [4, 17]: 7
Any AEs, % of patients [4, 17]: (90.0) %
Any AEs, n of patients [4, 17]: 9
abdominal distention, % of patients [4, 17]: (40.0) %
abdominal distention, n of patients [4, 17]: 4
abdominal pain lower, % of patients [4, 17]: (40.0) %
abdominal pain lower, n of patients [4, 17]: 4
abdominal pain upper, n of patients [4, 17]: 0
diarrhoea, % of patients [4, 17]: (40.0) %
diarrhoea, n of patients [4, 17]: 4
AEs associated with gastrointestinal disorders, % of patients [4, 18]: (90.0) %
AEs associated with gastrointestinal disorders, n of patients [4, 18]: 9
Any AEs, % of patients [4, 18]: (90.0) %
Any AEs, n of patients [4, 18]: 9
abdominal distention, % of patients [4, 18]: (60.0) %
abdominal distention, n of patients [4, 18]: 6
abdominal pain lower, % of patients [4, 18]: (50.0) %
abdominal pain lower, n of patients [4, 18]: 5
abdominal pain upper, % of patients [4, 18]: (20.0) %
abdominal pain upper, n of patients [4, 18]: 2
diarrhoea, % of patients [4, 18]: (80.0) %
diarrhoea, n of patients [4, 18]: 8
safety and tolerability ([4]; once‐daily administration, female and male patients): safe and tolerated up to 20 mg
